From PubChem BioAssay
PRMT1 FP inh – blocks human protein arginine methyltransferase 1 | Q99873 | recombinant PRMT1, activity-based probe fluorescence polarization | inhibition, % at 2.79 µM | hit rate 1.3% among 370,000 | AID 652257;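 active means inhibition above about 21% made by adding two undisclosed values, limit read from the data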
UHRF1 binding – blocks human UHRF1 binding to methylated DNA. hit rate 0.75% among 370,000. inhibition, % at 4.4 µM. UHRF1 binding to methylated oligo, TR-FRET. Q96T88; in the data active means inhibition above about 21%;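 further: UHRF1 SRA domain binding a hemimethylated CpG hairpin DNA probe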
Target sequence (Q96T88 whole entry, looked up, the tested form may be a part): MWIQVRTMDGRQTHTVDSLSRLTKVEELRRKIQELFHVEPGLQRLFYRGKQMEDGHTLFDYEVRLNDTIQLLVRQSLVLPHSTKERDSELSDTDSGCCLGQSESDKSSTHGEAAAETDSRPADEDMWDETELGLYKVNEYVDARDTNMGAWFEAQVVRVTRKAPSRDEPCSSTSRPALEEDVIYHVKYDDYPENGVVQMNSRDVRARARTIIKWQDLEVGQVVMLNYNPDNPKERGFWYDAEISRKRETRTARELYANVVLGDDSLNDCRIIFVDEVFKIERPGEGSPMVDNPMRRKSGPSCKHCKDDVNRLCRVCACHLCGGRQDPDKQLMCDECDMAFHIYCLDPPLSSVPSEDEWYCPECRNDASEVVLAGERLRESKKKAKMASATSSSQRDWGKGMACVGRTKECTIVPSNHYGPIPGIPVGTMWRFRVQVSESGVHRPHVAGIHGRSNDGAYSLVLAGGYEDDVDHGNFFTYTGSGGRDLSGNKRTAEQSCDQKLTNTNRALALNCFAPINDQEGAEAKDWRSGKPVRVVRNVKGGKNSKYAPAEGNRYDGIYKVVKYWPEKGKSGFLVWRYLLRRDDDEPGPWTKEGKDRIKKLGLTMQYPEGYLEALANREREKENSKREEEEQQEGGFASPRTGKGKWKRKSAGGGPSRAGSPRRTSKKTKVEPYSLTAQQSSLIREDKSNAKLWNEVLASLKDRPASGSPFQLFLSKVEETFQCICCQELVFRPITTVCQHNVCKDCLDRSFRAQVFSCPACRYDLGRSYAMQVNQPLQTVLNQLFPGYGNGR
MBD2 DNA inh – inhibitors of human MBD2 binding to methylated oligonucleotide; Q9UBB5; TR-FRET; inhibition, % at 4.4 µM; hit rate 0.31% among 370,000; AID 686964; in the data active means inhibition above about 13%
RBBP9 inhibitor – blocks human serine hydrolase RBBP9; O75884; recombinant RBBP9, FP-Rh probe fluorescence polarization; inhibition, % at 7.94 µM; hit rate 0.2% among 220,000; AID 1515;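 active means inhibition above the campaign mean of all tested compounds plus 3 SD, cut at about 14% in these data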
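Material: RBBP9 protein. Amount: RBBP9 at 2.5 µM in dispensed solution, before mixing. Schedule: 30 min then 45 min, 25 °C. Medium: Tris buffer pH 8.0, NaCl, Pluronic. Measured by: fluorescence polarization. Measure: percent inhibition from mP, scaled between DMSO and no-protein wells. Replication: one well per compound.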
LEDGF integ inh – blocks HIV-1 LEDGF/p75-dependent DNA integration; TR-FRET IN-LEDGF/p75 DNA integration, Eu/Cy5; hit rate 0.64% among 370,000; AID 743269; inhibition, % at 3.7 µM;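 active means inhibition above the screen-wide mean plus 3 SD, cut at about 13% in these data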;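 further: signal is the Cy5 over europium emission ratio at 671 and 618 nm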
ABHD5-PLIN5 inh – blocks binding of human ABHD5 to perilipin-5. hit rate 0.78% among 360,000. inhibition, % at 4 µM. AID 602281. Split G. princeps luciferase complementation, luminescence, 4 h. Q00G26+Q8WTS1;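 active means inhibition above the mean inhibition across every tested compound plus 3 SD, cut at about 22% in these data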
ABHD5-PLIN5 conf – ABHD5-PLIN5 interaction inhibition, confirmed. shares compounds with ABHD5-PLIN5 inh. biochemical ABHD5-PLIN5 interaction, luminescence. inhibition, % at 4 µM. AID 651612. hit rate 67% among 2,200; in the data active means inhibition above about 23%
HNF4 counter – counter-screen for ABHD5-PLIN5 inhibitors: HNF4 split-luciferase | shares compounds with ABHD5-PLIN5 inh | HNF4 dimerization, luminescence, biochemical | inhibition, % at 4 µM | hit rate 77% among 2,200;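 active means mean inhibition across replicate wells exceeding the computed hit threshold, cut at about 13% in these data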;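 further: light from luciferase halves that rejoin when HNF4 fusion proteins dimerize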
PRMT1 confirm – PRMT1 (human) inhibition, FP confirmation. recombinant His-PRMT1, activity-based probe fluorescence polarization. inhibition, % at 2.79 µM. hit rate 42% among 3,300. shares compounds with PRMT1 FP inh;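 active means mean inhibition across replicates above the hit cutoff derived for the earlier primary screen, cut at about 22% in these data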
UHRF1 ctr MBD2 – UHRF1 methyl-oligo binding inhibition as MBD2 counter-screen; hit rate 25% among 1,000; UHRF1 binding to methylated oligonucleotide, TR-FRET; AID 720530; inhibition, % at 4.4 µM; shares compounds with MBD2 DNA inh; in the data active means inhibition above about 21%;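 further: UHRF1 SRA domain binding a labeled hemimethylated CpG hairpin DNA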
MBD2 DBD conf – confirmation of human MBD2-DBD methylated oligonucleotide binding inhibitors; shares compounds with MBD2 DNA inh; TR-FRET MBD2-DBD binding to methylated oligonucleotide; inhibition, % at 4.4 µM; hit rate 26% among 1,000; AID 720531
IN multimer up – HIV-1 integrase multimerization activation, counter-screen | shares compounds with LEDGF integ inh | TR-FRET HIV-1 integrase multimerization, biochemical | activation, % at 7.7 µM | hit rate 17% among 2,000; in the data active means activation above about 8.9%
TRFRET interf – TR-FRET optical interference, LEDGF/p75 integration counter-screen | shares compounds with LEDGF integ inh | TR-FRET optical interference counterscreen, HIV-1 IN multimerization | inhibition, % at 7.7 µM | 2,000 tested, under 10 active;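 active means inhibition above the mean over all tested compounds plus 3 SD, which no compound reached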
LEDGF integ conf – confirmation of HIV-1 LEDGF/p75-dependent integration inhibitors; inhibition, % at 3.7 µM; TR-FRET LEDGF/p75-dependent HIV-1 integration, biochemical; hit rate 36% among 2,000; AID 1053136; shares compounds with LEDGF integ inh
Hits are given with their value; 0 = inactive; - = not tested or not shown. This is a sample that favours compounds with a hit; in the whole collection about 3.1% have one here. Unless noted, no stated cut-off is given here; in the data, active means inhibition above about 14%; inactive means the rest.

SMILES	PRMT1 FP inh	UHRF1 binding	MBD2 DNA inh	RBBP9 inhibitor	LEDGF integ inh	ABHD5-PLIN5 inh	ABHD5-PLIN5 conf	HNF4 counter	PRMT1 confirm	others
C/C=C/C=C/C(=O)[C@@H]1[C@@H]([C@]2(C)OC(=O)C(C)=C2O)[C@H]2/C(=C(O)/C=C/C=C/C)C(=O)[C@]1(C)C(=O)C2(C)O (stereo partly drawn)	0	48	0	-	45	35	44	25	-	IN multimer up=0;TRFRET interf=0;LEDGF integ conf=78
O=S1(=O)CC2c3ccc(F)cc3CN2CN1Cc1ccccc1 (stereo not drawn)	0	0	0	-	0	-	-	-	-
O=C(/C=C/c1ccc(-c2ccccc2[N+](=O)[O-])o1)c1ccc(F)cc1	33	0	0	0	0	29	43	33	0
Cc1ccc2nc3sc(C(=O)Nc4c(C)[nH]c(=O)[nH]c4=O)c(N)c3cc2c1	0	0	0	0	0	0	-	-	-
CC(C)(C)c1ccc(-c2cn(C[C@H](Cc3ccccc3)n3c(=O)c4ccccc4n3Cc3ccno3)nn2)cc1	0	0	0	-	0	-	-	-	-
CN(C1CCCC1)C1CCN(C(=O)CNC(=O)/C=C/c2ccccc2)CC1	0	0	0	0	0	0	-	-	-
COC(=O)C1=C(O)/C(=C\c2ccc(CNS(=O)(=O)c3ccc(Cl)cc3)o2)N=C1C	56.1	0	0	0	52.7	31.6	28.8	39.0	0	IN multimer up=0;TRFRET interf=0;LEDGF integ conf=14.4
O=C1C=CC2=C3c4cc(O)c(O)cc4CC3(O)COC2=C1O (stereo not drawn)	56	56	35	-	90	28	64	33	-	IN multimer up=68;TRFRET interf=0;LEDGF integ conf=93
O=c1c(-c2ccco2)nc2ccccc2n1C(c1ccccn1)c1nc2ccccc2[nH]1 (stereo not drawn)	56.8	0	0	-	0	36.6	33.0	59.1	0
COc1ccc(/C=C\c2nc(O)c([N+](=O)[O-])c(=O)[nH]2)cc1O	0	0	39	-	0	23	27	30	-	UHRF1 ctr MBD2=0;MBD2 DBD conf=0
O=C(NCCc1c[nH]c2ccccc12)OCc1cn(Cc2ccc(F)cc2F)nn1	0	0	0	-	0	-	-	-	-
CC(C)(C)NC(=O)C(c1ccccc1)n1c(=O)c(-c2ccco2)nc2ccccc21 (stereo not drawn)	26	0	0	-	0	75	77	26	0
O=C(O)c1ccc(N/N=C/C2=C(N3CCOCC3)C(=C\c3ccccc3)/CC2)cc1	33	51	19	0	54	25	0	42	0	UHRF1 ctr MBD2=0;MBD2 DBD conf=0;IN multimer up=0;TRFRET interf=0;LEDGF integ conf=17
CCCCCCC(=O)NC1CCCCN(C)C1=O (stereo not drawn)	0	0	0	-	0	-	-	-	-
O=C1OC(c2ccccc2)=N/C1=C\C=C\c1ccco1	26	32	0	0	41	39	0	35	0	IN multimer up=0;TRFRET interf=0;LEDGF integ conf=0
COC(=O)[C@]12C[C@H](CC(=O)NCc3cccs3)C(=O)N(Cc3ccc4c(c3)OCO4)C1=C[C@H](C(C)(C)C)O[C@@H]2C	0	0	0	-	0	-	-	-	-
O=C(CCl)Nc1nc(-c2ccco2)c(-c2ccco2)s1	31.8	0	0	0	24.5	37.2	36.0	53.7	-	IN multimer up=22.8;TRFRET interf=0;LEDGF integ conf=68.0
CC(C)CNc1cccc2c1S(=O)(=O)N(Cc1cn(Cc3cccc(F)c3)nn1)Cc1ccccc1O2	0	0	0	-	0	-	-	-	-
Cc1nn(-c2ccccc2)c2sc(C(=O)NCC3CCCO3)cc12 (stereo not drawn)	0	0	0	-	0	-	-	-	-
Cc1ccc(-n2nc3c(N4CCC(C(=O)NCCc5ccco5)CC4)nnc(C)c3c2C)cc1	0	0	16	-	0	30	0	0	-	UHRF1 ctr MBD2=0;MBD2 DBD conf=0
O=c1cc(-c2ccc(O)cc2)oc2c(O)c(O)c(O)c(O)c12	52.1	0	0	0	41.3	33.6	0	13.8	0	IN multimer up=18.6;TRFRET interf=0;LEDGF integ conf=92.3
O=C1OC(c2ccc(Cl)cc2)=N/C1=C\C=C\c1ccco1	39	40	14	0	36	53	0	17	0	UHRF1 ctr MBD2=0;MBD2 DBD conf=0;IN multimer up=0;TRFRET interf=0;LEDGF integ conf=0
COC(=O)[C@]12C[C@H](CC(=O)N3CCCC3)C(=O)N(Cc3ccccc3)C1=C[C@H](C1CCCC1)O[C@@H]2C	0	0	0	-	0	-	-	-	-
O=C(C1CCCC1)N1CCN(S(=O)(=O)c2ccc(Cl)cc2)CC1	0	0	0	-	0	0	-	-	-
COC(=O)[C@H](C(C)C)N(CCc1cn(CC2CCCCC2)nn1)S(=O)(=O)c1ccccc1Br	0	0	0	-	0	-	-	-	-
SMILES	PRMT1 FP inh	UHRF1 binding	MBD2 DNA inh	RBBP9 inhibitor	LEDGF integ inh	ABHD5-PLIN5 inh	ABHD5-PLIN5 conf	HNF4 counter	PRMT1 confirm	others
Nn1c(SCC(=O)Nc2ccc(C(=O)O)cc2)nnc1-c1ccco1	0	0	0	-	0	-	-	-	-
CC1=CC(=O)C(Sc2ccc(C)cc2)=CC1=O	87.7	0	0	-	16.5	62.0	59.9	96.8	95.0	IN multimer up=0;TRFRET interf=0;LEDGF integ conf=0
CC(=O)OC[C@]12CC[C@H]3[C@@](C)(CC[C@H]4C(C)(C)CCC[C@]34C)[C@@H]1CC(C1=CC(=O)OC1O)O2 (stereo partly drawn)	0	0	0	-	20	100	103	103	-	IN multimer up=0;TRFRET interf=0;LEDGF integ conf=63
O=C(COc1ccccc1O)N1CCN(C(=O)c2ccco2)CC1	0	0	0	0	0	0	-	-	-
O=C(N/N=C/C=C/c1ccco1)C(O)c1ccccc1 (stereo not drawn)	0	0	0	0	26	35	47	60	-	IN multimer up=0;TRFRET interf=0;LEDGF integ conf=26
Cc1c(C)n(C)c2ccc(C(=O)NCCCN3CCCC3)cc12	0	0	0	-	0	0	-	-	-
OC(c1ccccc1)(c1ccccc1)C1CCN(CCCOc2cccc(Cl)c2)CC1	0	0	0	-	0	-	-	-	-
CCc1ccc(CCNC(=O)OC2CC3CC2[C@H]2CCCCN2[C@H]3C)cc1 (stereo partly drawn)	0	0	0	-	0	-	-	-	-
CCOc1ccc(-n2c(SCC(=O)c3ccccc3Cl)nnc2-c2ccncc2)cc1	0	0	0	-	0	-	-	-	-
COc1cccc(CNC(=O)[C@H]2CCCN2C(=O)[C@H]2CCCN2C(=O)c2cccc(OC)c2)c1	0	0	0	-	0	-	-	-	-
CC1=CC(=O)C=CC1=Nc1ccc(N(C)C)cc1	66.6	0	0	-	27.0	86.4	98.0	113.4	41.4	IN multimer up=0;TRFRET interf=0;LEDGF integ conf=0
